Assay results published in ChEMBL document CHEMBL1765049, “Inhibitory properties of 2-substituent-1H-benzimidazole-4-carboxamide derivatives against enteroviruses” (Bioorg Med Chem, 2011).

Tests used:
[1] = Selectivity index, ratio of TC50 for african green monkey Vero cells to IC50 for Coxsackievirus B3; assay type: toxicity, cell-based; settings: read-out: Selectivity Index
How it was run: (§1)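 Selectivity index is calculated as TC50 in Vero cells divided by the antiviral IC50 against the named enterovirus. Both values come from the same Vero cytopathic-effect assay, with compounds dissolved in DMSO and diluted in medium.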

Coxsackievirus B3 = assay: Antiviral activity against Coxsackievirus B3 infected in african green monkey Vero cells assessed as inhibition of viral growth after 24 hrs by Reed-Muench method; assay type: functional, organism-based; settings: Enterovirus B
How it was run: (§2)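 Vero cells were seeded and after 24 h exposed to virus for 2 h. Compounds were then added after being dissolved in DMSO and diluted in culture medium. Cell-control and virus-control wells were run alongside. Cytopathic effect was scored once the virus wells exceeded grade 4. The 50% inhibitory concentration of virus growth was calculated by the Reed–Muench method.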

[2] = Cytotoxicity against african green monkey Vero cells; assay type: cell-based; settings: chlorocebus sabaeus, Vero cells; read-out: TC50 (the source's name)
How it was run: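 TC50 is the compound concentration killing 50% of Vero cells (inhibiting cell growth by 50%). Compounds were dissolved in DMSO and diluted in medium, then added to seeded Vero cells. Cell wells were examined when cytopathic effect in virus-infected control wells exceeded grade 4.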

Coxsackievirus B6 = assay: Antiviral activity against Coxsackievirus B6 infected in african green monkey Vero cells assessed as inhibition of viral growth after 24 hrs by Reed-Muench method; assay type: functional, organism-based; settings: Enterovirus B; how it was run: as §2
[3] = Selectivity index, ratio of TC50 for african green monkey Vero cells to IC50 for Human enterovirus 71; assay type: toxicity, cell-based; settings: read-out: Selectivity Index; how it was run: as §1
Enterovirus A71 = assay: Antiviral activity against Human enterovirus 71 infected in african green monkey Vero cells assessed as inhibition of viral growth after 24 hrs by Reed-Muench method; assay type: functional, organism-based; settings: Enterovirus A; how it was run: as §2
[4] = Selectivity index, ratio of TC50 for african green monkey Vero cells to IC50 for Coxsackievirus A16; assay type: toxicity, cell-based; settings: read-out: Selectivity Index; how it was run: as §1
Coxsackievirus A16 = assay: Antiviral activity against Coxsackievirus A16 infected in african green monkey Vero cells assessed as inhibition of viral growth after 24 hrs by Reed-Muench method; assay type: functional, cell-based; settings: Enterovirus A, Vero, 24 h; read-out: IC50; how it was run: as §2
[5] = Selectivity index, ratio of TC50 for african green monkey Vero cells to IC50 for Coxsackievirus B6; assay type: toxicity, cell-based; settings: read-out: Selectivity Index; how it was run: as §1

SMILES | selectivity ratio [1] | IC50 (Coxsackievirus B3) | CC50 [2] | IC50 (Coxsackievirus B6) | selectivity ratio [3] | IC50 (Enterovirus A71) | selectivity ratio [4] | IC50 (Coxsackievirus A16) | selectivity ratio [5]
O=C(NCCO)c1cccc2[nH]c(-c3cccnc3)nc12 | 7.5 | 90.7 µM | 682 µM | – | – | – | – | – | –
COc1ccc(-c2nc3c(C(=O)Nc4cnc(Cl)cn4)cccc3[nH]2)cc1OC | 4.3 | 18.4 µM | 78.3 µM | 18.1 µM | 4.3 | 18.1 µM | 4.3 | 18.1 µM | 4.3
COc1ccc(-c2nc3c(C(=O)Nc4ccccc4F)cccc3[nH]2)c(OC)c1OC | 3.9 | 9.8 µM | 37.8 µM | – | – | – | 3 | 16.9 µM | –
CCC(CC)NC(=O)c1cccc2[nH]c(-c3ccc(OC)c(OC)c3OC)nc12 | 1.7 | 18.7 µM | 32.3 µM | 18.7 µM | 1.73 | 18.7 µM | 1.7 | 18.7 µM | 1.7
COc1ccc(-c2nc3c(C(=O)N[C@H](CO)[C@H](O)c4ccc([N+](=O)[O-])cc4)cccc3[nH]2)c(OC)c1OC | 2 | 4.73 µM | 9.85 µM | 4.73 µM | 2.7 | 3.68 µM | 2.1 | 4.73 µM | 2.1
COc1ccc(-c2nc3c(C(=O)Nc4nc5ccccc5[nH]4)cccc3[nH]2)cc1OC | – | – | 51.8 µM | – | – | – | 5.2 | 9.98 µM | –
O=C(Nc1ccccc1F)c1cccc2[nH]c(-c3ccc([N+](=O)[O-])o3)nc12 | 3 | 25.3 µM | 75.9 µM | – | – | – | – | – | –
O=C(Nc1ccccc1)c1cccc2[nH]c(-c3ccncc3)nc12 | 4 | 12.3 µM | 49.8 µM | – | – | – | – | – | –
COc1ccc(-c2nc3c(C(=O)Nc4c[nH]cn4)cccc3[nH]2)cc1OC | – | – | 306 µM | – | – | – | 3 | 102 µM | –
COc1ccc(-c2nc3c(C(=O)NCCCO)cccc3[nH]2)c(OC)c1OC | 2.1 | 19.5 µM | 40 µM | 19.2 µM | 2.7 | 14.9 µM | 2.1 | 19.2 µM | 2.7
O=C(Nc1ccccc1)c1cccc2[nH]c(-c3cccnc3)nc12 | 9.2 | 3.72 µM | 34.2 µM | – | – | – | – | – | –
NC(=O)c1cccc2[nH]c(-c3cccnc3)nc12 | 3 | 26 µM | 77.7 µM | – | – | – | – | – | –
O=C(N[C@H](CO)[C@H](O)c1ccc([N+](=O)[O-])cc1)c1cccc2[nH]c(-c3ccncc3)nc12 | 4.1 | 30.2 µM | 123 µM | – | – | – | – | – | –
O=C(Nc1ccccc1F)c1cccc2[nH]c(-c3cccnc3)nc12 | 3.2 | 9.73 µM | 54.7 µM | – | – | – | – | – | –
Cc1csc(NC(=O)c2cccc3[nH]c(-c4cccnc4)nc23)n1 | 6.8 | 16.2 µM | 111 µM | – | – | – | – | – | –
O=C(Nc1ccccc1F)c1cccc2[nH]c(-c3ccco3)nc12 | 7.5 | 3.3 µM | 25 µM | – | – | – | – | – | –
COc1ccc(-c2nc3c(C(=O)Nc4cnc(Cl)cn4)cccc3[nH]2)c(OC)c1OC | 3.8 | 17.4 µM | 65.2 µM | 16.9 µM | 3.9 | 16.9 µM | 3.9 | 16.9 µM | 3.9
Cc1csc(NC(=O)c2cccc3[nH]c(-c4ccccn4)nc23)n1 | 10 | 1.76 µM | 17.7 µM | – | – | – | – | – | –
O=C(Nc1ccccc1F)c1cccc2[nH]c(-c3ccncc3)nc12 | 3 | 37.2 µM | 111 µM | – | – | – | – | – | –

SMILES | selectivity ratio [1] | IC50 (Coxsackievirus B3) | CC50 [2] | IC50 (Coxsackievirus B6) | selectivity ratio [3] | IC50 (Enterovirus A71) | selectivity ratio [4] | IC50 (Coxsackievirus A16) | selectivity ratio [5]
O=C(N[C@H](CO)[C@H](O)c1ccc([N+](=O)[O-])cc1)c1cccc2[nH]c(-c3cccnc3)nc12 | 5.2 | 28.6 µM | 148 µM | – | – | – | – | – | –
COc1ccc(-c2nc3c(C(=O)N[C@H](CO)[C@H](O)c4ccc([N+](=O)[O-])cc4)cccc3[nH]2)cc1OC | – | – | 14.5 µM | – | – | – | 1.7 | 8.37 µM | –
COc1ccc(-c2nc3c(C(=O)Nc4ccccc4F)cccc3[nH]2)cc1OC | 7 | 3.5 µM | 24.5 µM | – | – | – | 7 | 3.5 µM | –
COc1ccc(-c2nc3c(C(=O)NCCCO)cccc3[nH]2)cc1OC | 2.7 | 17.2 µM | 46 µM | 12.1 µM | 2.7 | 20.9 µM | 2.1 | 20.9 µM | 3.6
COc1ccc(-c2nc3c(C(=O)Nc4nc(C#N)c(C#N)[nH]4)cccc3[nH]2)cc1OC | – | – | 43.1 µM | – | – | – | 4.3 | 9.98 µM | –
C[C@@H](NC(=O)c1cccc2[nH]c(-c3ccc([N+](=O)[O-])o3)nc12)[C@H](O)c1ccc(Cl)cc1 | 3 | 16.2 µM | 48.6 µM | – | – | – | – | – | –
NC(=O)c1cccc2[nH]c(-c3ccccn3)nc12 | 7.3 | 30.6 µM | 224 µM | – | – | – | – | – | –
C[C@@H](NC(=O)c1cccc2[nH]c(-c3ccco3)nc12)[C@H](O)c1ccc(Cl)cc1 | 12.1 | 13.4 µM | 162 µM | – | – | – | – | – | –
NC(=O)c1ncn([C@@H]2O[C@H](CO)[C@@H](O)[C@H]2O)n1 [RIBAVIRIN] | – | 1690 µM | 8190 µM | 910 µM | – | 2340 µM | – | 4090 µM | –
O=C(NCCO)c1cccc2[nH]c(-c3ccncc3)nc12 | – | – | 498 µM | – | – | – | – | – | –
COc1ccc(-c2nc3c(C(=O)Nc4cnccn4)cccc3[nH]2)cc1OC | – | – | 98.8 µM | – | – | – | 3 | 32.9 µM | –
Cc1csc(NC(=O)c2cccc3[nH]c(-c4ccncc4)nc23)n1 | 5.2 | 21.3 µM | 111 µM | – | – | – | – | – | –
O=C(Nc1ccccc1)c1cccc2[nH]c(-c3ccccn3)nc12 | 38.9 | 0.459 µM | 17.9 µM | – | – | – | – | – | –
O=C(Nc1ccccc1F)c1cccc2[nH]c(-c3ccccn3)nc12 | 28.4 | 1.63 µM | 54.7 µM | – | – | – | – | – | –
COc1ccc(-c2nc3c(C(=O)Nc4ncccc4O)cccc3[nH]2)cc1OC | – | – | 164 µM | – | – | – | 5.2 | 31.7 µM | –
O=C(N[C@H](CO)[C@H](O)c1ccc([N+](=O)[O-])cc1)c1cccc2[nH]c(-c3ccc([N+](=O)[O-])o3)nc12 | 3 | 22.9 µM | 68.7 µM | – | – | – | – | – | –
O=C(NCCO)c1cccc2[nH]c(-c3ccccn3)nc12 | 4.3 | 131 µM | 568 µM | – | – | – | – | – | –
O=C(N[C@H](CO)[C@H](O)c1ccc([N+](=O)[O-])cc1)c1cccc2[nH]c(-c3ccco3)nc12 | 4 | 37.7 µM | 152 µM | – | – | – | – | – | –
